High-throughput results as filed in PubChem BioAssay.
UBC13 polyUb = human UBC13 polyubiquitination inhibition. inhibition, % at 20 µM. P61088. 0.47% of 330,000 active. UBC13 polyubiquitin chain formation, TR-FRET; in the data active = inhibition above about 45%, passing the limit was not always enough
Target sequence (P61088 whole entry, looked up): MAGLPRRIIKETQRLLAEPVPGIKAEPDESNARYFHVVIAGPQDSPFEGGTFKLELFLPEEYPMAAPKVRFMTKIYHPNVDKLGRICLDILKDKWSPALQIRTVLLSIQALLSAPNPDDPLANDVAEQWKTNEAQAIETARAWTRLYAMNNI
Apaf1 inhib = inhibitors of human Apaf-1 apoptosome; inhibition, % at 20 µM; reconstituted apoptosome caspase-3 activity, DEVD-Rh110 fluorescence; 0.71% of 330,000 active; AID 489030; O14727; active = inhibition of at least 40% at 20 µM;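 also: plate controls were DMSO wells for no effect and DEVD-CHO caspase inhibitor wells for full effect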
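System: reconstituted apoptosome with Apaf-1, cytochrome c, caspase-9, procaspase-3, dATP; Signal: Rh110 fluorescence intensity; Schedule: 30 min compound preincubation, 50 min activation, room temperature; Reagent: cytochrome c trigger plus (Z-DEVD)2-Rh110 caspase-3 substrate.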
Mdm2 MdmX PPI = inhibitors of human Mdm2/MdmX interaction | O15151+Q00987 | SaOS-2 split-luciferase Mdm2/MdmX complementation, luminescence | inhibition, % at 8 µM | 3% of 330,000 active | AID 485346;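 active = inhibition of at least 50% at 8 µM in the primary screen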
UPR XBP1 act = adaptive UPR (XBP1) activation; 0.33% of 330,000 active; activation, % at 20 µM; CHO-XBP1 luciferase reporter, IRE1-XBP1 UPR activation, luminescence; percent of tunicamycin response, DMSO as zero;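 active = versus positive control, 20 µM dose yields 30% or more activation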;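 also: 100% = tunicamycin at 10 µg/mL and 0% = DMSO only wells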
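Material: CHO cell line with stable XBP1 luciferase reporter; schedule: 16-18 h cell attachment at 37 °C, then 6 h compound exposure; signal: glow luminescence from Steady-Glo reagent; medium: serum-containing F12 medium, 10% FBS; benchmarks: tunicamycin 10 µg/mL and vehicle-only wells; read-out: percent activation relative to tunicamycin reference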
UPR CHOP act = apoptotic UPR (CHOP) activation; CHO-CHOP luciferase reporter, luminescence; percent of tunicamycin response over DMSO baseline; activation, % at 10 µM; 0.34% of 330,000 active; AID 449763;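 active = at 10 µM dose, activation of 40% or more, normalized to positive control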;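 also: 100% = tunicamycin at 10 µg/mL and 0% = DMSO alone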
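Dosing – one dose, 10 µM in 0.5% DMSO · System – CHO-CHOP cells, stable luciferase reporter of PERK-eIF2a-CHOP signalling · Input – 500 cells/well · Control set – tunicamycin 10 µg/mL final as positive, DMSO-only wells as negative · Timing – 6 h compound treatment, 37 °C · Measure – % activation vs tunicamycin · Technique – luminescence read with Steady-Glo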
CHOP UPR conf = apoptotic UPR (CHOP) activation, confirmed; shares compounds with UPR CHOP act; CHO-CHOP cells, CHOP-luciferase reporter luminescence; percent of tunicamycin response, DMSO as zero; activation, % at 10 µM; 64% of 1,000 active; in the data active = activation above about 33%;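 also: 0% = DMSO wells and 100% = tunicamycin 10 µg/mL wells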
UPR XBP1 confirm = adaptive UPR (XBP1) activation, confirmed; 63% of 1,000 active; activation, % at 20 µM; AID 485299; shares compounds with UPR XBP1 act; CHO-XBP1 IRE1-XBP1 luciferase reporter, luminescence;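 active = reporter signal at least 30% of the positive control's activation in two or more of four replicate wells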;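 also: plate controls were DMSO negative control for no effect and tunicamycin 10 µg/mL positive control for full effect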
Mdm2 MdmX conf = human Mdm2/MdmX binding inhibition, confirmed | shares compounds with Mdm2 MdmX PPI | luminescent assay | inhibition, % at 8 µM | 55% of 10,000 active; in the data active = inhibition above about 40%
Full FLuc ctr = inhibits full-length luciferase, flagging false Mdm2/MdmX hits. shares compounds with Mdm2 MdmX PPI. SaOS-2 full-length luciferase counterscreen, luminescence. inhibition, % at 8 µM. 77% of 6,200 active;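 active = mean inhibition at 8 µM reaching about 37%, which flags the compound as non-specific, limit read from the data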;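 also: p53-null SaOS-2 cells with luciferase driven by a doxycycline-inducible promoter; compound on cells about two nights before reading with doxycycline added after day one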
An asterisk follows results filed as active; . = no result given. Sampled rows, rich in hits. Any-hit rate of the full collection: about 4.1%.

SMILES	UBC13 polyUb	Apaf1 inhib	Mdm2 MdmX PPI	UPR XBP1 act	UPR CHOP act	CHOP UPR conf	Mdm2 MdmX conf	Full FLuc ctr	others
O=C(Cn1cnc2ccccc2c1=O)Nc1ccc(S(=O)(=O)N2CCOCC2)cc1	4.5	-2.2	11.2	-4.1	-0.6	.	.	.
COc1ccc(N2CCN(C3CCCN(Cc4cccc(C(C)=O)c4)C3)CC2)cc1 (stereo unspecified)	2.6	4.4	17.4	-1.8	0.2	.	.	.
CN(C)S(=O)(=O)c1cccc(NC(=O)CSc2cccc3cccnc23)c1	4.9	-0.6	97.5*	-5.2	161.8*	246.2*	48.7*	17.4
COc1ccc(CCn2c(C)cc(C(=O)CCl)c2C)cc1OC	-6.7	3.9	74.3*	-0.4	78.6*	122.1*	27.4	.
Cc1ccc2c(C(=O)CCl)c(C)[nH]c2c1	12.1	-5.6	91.8*	-5.7	479.1*	274.2*	77.0*	60.0*
CCN1CCN(Cc2c(O)ccc3c2O/C(=C\C=C\c2ccccc2)C3=O)CC1	-2.6	14.0	95.8*	-1.9	153.6*	0.8	59.3*	37.3*
O=C(Cn1ncc(Cl)c(Cl)c1=O)N1CCN(S(=O)(=O)c2ccc3ccccc3c2)CC1	-24.5	5.7	100.2*	-5.4	93.9*	24.8	100.2*	53.0*
O=C(COc1ccccc1Cl)Nc1nc(-c2ccncc2)cs1	12.6	3.7	29.8	-2.3	-0.7	.	.	.
O=c1cc(C(Cl)(Cl)Cl)oc2c1ccc1ccccc12	10.6	5.3	97.8*	163.1*	46.7*	33.2*	86.0*	51.6*	UPR XBP1 confirm=286.2*
Cc1cc(C(=O)CCl)c(C)n1CCc1ccc(Cl)cc1	-0.6	22.9	92.6*	1.6	234.4*	206.8*	69.2*	30.7
O=C(/C=C/c1ccc(Cl)cc1)c1ccc([N+](=O)[O-])o1	-17.0	7.4	97.7*	-5.7	69.1*	21.9	100.3*	31.4
O=C(COC(=O)/C=C/c1ccc([N+](=O)[O-])cc1)Nc1ccc2[nH]c(=O)[nH]c2c1	-19.8	-23.9	2.9	-1.0	0.7	.	.	.
O=C(CCN1C(=O)/C(=C\c2ccccc2F)SC1=S)N1CCCCC1	-17.0	-1.0	93.2*	-5.7	43.5*	37.3*	67.0*	104.6*
CCC(C)(C)NC(=O)C(c1cccc(OC)c1OC)N(CCOC)C(=O)CCC(=O)Nc1cc(C)on1 (stereo unspecified)	-1.1	-0.2	21.4	-3.1	-2.0	.	.	.
Cc1nn(Cc2c(Cl)cccc2Cl)c(C)c1NC(=O)c1cn(-c2ccccc2)nc1-c1ccccc1	-17.8	22.2	97.9*	77.8*	145.6*	75.9*	99.2*	37.3*	UPR XBP1 confirm=85.0*
CN(C)Cc1c(O)ccc2c1O/C(=C\C=C\c1ccccc1)C2=O	-4.3	-7.6	100.5*	-3.5	96.5*	-0.5	72.3*	21.1
O=C1c2ccccc2-n2c1nc1ccccc1c2=O	-85.0	6.2	13.4	34.2*	77.3*	29.2	.	.	UPR XBP1 confirm=25.6
O=C(Oc1c(CN2CCOCC2)cc(Cl)c2cccnc12)c1ccc(F)cc1	4.7	-3.4	52.0*	19.9	40.3*	40.4*	48.8*	42.2*
CCC(C)[C@H]1CN=C(N)N1CCCc1cc(OC)c(OC)c(OC)c1 (stereo partly specified)	42.2	-0.1	12.4	-0.6	-1.3	.	.	.
C#CCOCCOCCOCCNc1nc(N2CCN(C(=O)[C@H]([C@@H](C)CC)n3cc([C@@H](N)CO)nn3)CC2)nc(N2CCN(C(=O)[C@H](Cc3ccc(O)cc3)n3cc([C@@H](N)C(C)CC)nn3)CC2)n1 (stereo partly specified)	5.4	-2.1	10.2	0.6	0.0	.	.	.
Fc1cccc(F)c1/C=C/c1ccc2ccccc2n1	-18.2	21.1	-174.0	-5.2	3.2	.	.	.
CN1CCN(C(=O)c2ccc(OCCOc3ccccc3)cc2)CC1	4.9	-7.6	-3.1	-4.2	3.6	.	.	.
Cc1nnc(NC(=O)c2nc(S(=O)(=O)Cc3ccccc3)ncc2Cl)s1	3.7	2.8	85.2*	-11.5	40.7*	11.4	16.4	.
Cn1nc(C(=O)NNC(=O)C(CCC(N)=O)NS(=O)(=O)c2ccc(Cl)cc2)c2ccccc2c1=O (stereo unspecified)	-6.7	-6.5	23.3	-2.8	0.9	.	.	.
Cc1nn(Cc2c(Cl)cccc2Cl)c(C)c1NC(=O)c1sc2ccccc2c1Cl	12.4	-2.6	52.9*	64.6*	49.5*	39.9*	14.4	.	UPR XBP1 confirm=67.0*
SMILES	UBC13 polyUb	Apaf1 inhib	Mdm2 MdmX PPI	UPR XBP1 act	UPR CHOP act	CHOP UPR conf	Mdm2 MdmX conf	Full FLuc ctr	others
O=C(NCc1ccc(F)cc1)c1ccccc1OCc1ccccc1	-3.5	21.8	-18.9	0.9	1.0	.	.	.
Cc1ccc(/C=C/C(=O)c2ccc([N+](=O)[O-])o2)cc1	-8.3	3.6	100.3*	-3.9	189.1*	134.7*	97.2*	57.7*
NC1=NC[C@H](Cc2ccccc2)N1CCc1cccc(F)c1	14.9	12.4	11.5	-0.8	-0.8	.	.	.
Cc1nc(C(=O)NC2CCCCC2)sc1C1(C)CC(c2cccnc2)=NO1 (stereo unspecified)	-6.5	12.4	11.8	-4.2	-0.1	.	.	.
c1ccc(-c2nc(N3CCOCC3)c3ccccc3n2)nc1	-25.5	13.1	43.1	3.7	-2.6	.	.	.
CN(C(=O)CCN1C(=O)c2ccccc2C1=O)c1ccccc1	2.0	-7.8	0.9	0.6	2.6	.	.	.
O=S(=O)(CCSc1nc2ccccc2s1)c1nc2ccccc2s1	2.4	9.7	99.2*	-4.2	108.2*	153.5*	83.2*	54.7*
S=C(Nc1ccccc1)N1N=C(c2cccs2)CC1c1cccs1 (stereo unspecified)	9.5	8.4	14.5	-2.4	2.6	.	.	.
CCCN(CC(=O)Nc1ccccc1C)C(=O)COc1c(Cl)cccc1Cl	2.7	3.3	33.1	-1.0	-1.7	.	.	.
CN1CCN(C(=O)c2cccn(Cc3c(Cl)cccc3Cl)c2=O)CC1	2.7	-0.9	-1.1	0.5	0.3	.	.	.
COC(=O)C1C(O)=C(C=NCc2ccccc2)C(=O)CC1(C)C (stereo unspecified)	0.3	-26.3	4.0	2.3	1.7	.	.	.
CN(Cc1cn[nH]c1-c1cc2ccccc2o1)CC1CCOCC1	-2.4	-23.5	-23.9	-0.6	-0.4	.	.	.
Cc1cccc(N=Nc2cnc(N)s2)c1	-12.0	11.5	25.2	1.6	2.7	.	.	.
Cc1cccc(C)c1NC(=O)c1nc(S(=O)(=O)Cc2ccccc2)ncc1Cl	-7.5	-0.5	68.1*	-11.2	239.2*	270.5*	97.7*	1.5
